Test results as given in ChEMBL document CHEMBL2434950 (Eur J Med Chem, 2013).
Converted amounts (≈) assume the structure as drawn.

Tests used:
Toxoplasma gondii [1] = assay: Antiparasitic activity against Toxoplasma gondii tachyzoites by fluorescence assay; format: functional; conditions: read-out: ED50 (the source's name)
In short: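 Red fluorescent protein-expressing tachyzoites were filtered (3 µm) and needle-passed, then seeded at 4×10^4/well onto confluent hTERT monolayers in DMEM-HG with 1% FBS, 2 mM glutamine and 1 mM pyruvate, at 37 °C. Drugs were serially diluted in the same medium. Plates were read daily from the bottom (ex 544/em 590 nm). EC50 came from the fit I = Imax·C/(EC50 + C), Imax 100%. Three experiments, each in triplicate.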

Trypanosoma cruzi [2] = assay: Antiparasitic activity against Trypanosoma cruzi amastigotes after 3 days by fluorescence assay; format: functional; conditions: 72 h, read-out: ED50 (the source's name)
In short: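 Gamma-irradiated (2000 Rads) Vero cells, 3.4×10^4/well in RPMI with 10% FBS, were kept overnight at 35 °C, 7% CO2. […] Serial dilutions were added at 5 concentrations up to 20 or 25 µM, each in quadruplicate, with a benznidazole control. Fluorescence was read at day 3, and IC50 was derived by non-linear regression.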

[3] = Cytotoxicity against african green monkey Vero cells by Alamar blue assay; format: cell-based; conditions: chlorocebus sabaeus, read-out: ED50 (the source's name)
Trypanosoma cruzi [4] = assay: Ratio of compound ED50 to WC-9 ED50 for Trypanosoma cruzi amastigotes after 3 days by fluorescence assay; format: functional
Toxoplasma gondii [5] = assay: Antiparasitic activity against Toxoplasma gondii tachyzoites at 10 uM by fluorescence assay; format: functional
[6] = Non-competitive inhibition of glycosomal Trypanosoma cruzi SQS
Trypanosoma cruzi [7] = assay: Antiparasitic activity against Trypanosoma cruzi EP epimastigotes; format: functional
[8] = Non-competitive inhibition of mitochondrial Trypanosoma cruzi SQS

O=[N+]([O-])c1cccc(Oc2ccc(OCCOC3CCCCO3)cc2)c1 (stereo not given)
EC50 (Toxoplasma gondii [1]): 3.28 µM | EC50 (Trypanosoma cruzi [2]): > 10 µM | CC50 [3]: > 50 µM

N#CSCCOc1ccc(Oc2cccc([N+](=O)[O-])c2)cc1
Ratio ED50 (Trypanosoma cruzi [4]): 1.04 | EC50 (Toxoplasma gondii [1]): 2.03 µM | EC50 (Trypanosoma cruzi [2]): 5.2 µM | CC50 [3]: > 50 µM

COc1ccc(Oc2ccc(OCCSC#N)cc2)cc1
EC50 (Toxoplasma gondii [1]): 3.81 µM | EC50 (Trypanosoma cruzi [2]): 6.1 µM | CC50 [3]: > 100 µM

COc1cccc(Oc2ccc(OCCSC#N)cc2)c1
EC50 (Toxoplasma gondii [1]): 6.7 µM | EC50 (Trypanosoma cruzi [2]): 4.5 µM | CC50 [3]: > 50 µM

c1cncc(Oc2ccc(OCCOC3CCCCO3)cc2)c1 (stereo not given)
EC50 (Trypanosoma cruzi [2]): > 10 µM | Activity (Toxoplasma gondii [5]): 3.25% | CC50 [3]: > 50 µM

N#CSCCOc1ccc(Oc2cccnc2)cc1
EC50 (Toxoplasma gondii [1]): 7.5 µM | EC50 (Trypanosoma cruzi [2]): 7.4 µM | CC50 [3]: > 50 µM

N#CSCCOc1cccc(Oc2ccccc2)c1
EC50 (Toxoplasma gondii [1]): 3.95 µM | EC50 (Trypanosoma cruzi [2]): 11.2 µM | CC50 [3]: > 50 µM

COc1ccc(Oc2cccc(OCCSC#N)c2)cc1
EC50 (Toxoplasma gondii [1]): 2.93 µM | EC50 (Trypanosoma cruzi [2]): 10.1 µM | CC50 [3]: > 50 µM

N#CSCCOc1ccc(Oc2ccccc2)cc1
IC50 [6]: 0.088 µM | Ki [6]: 0.088 µM | MIC (Trypanosoma cruzi [7]): 1 µM (≈ 0.271 µg/mL) | EC50 (Toxoplasma gondii [1]): 4.8 µM | EC50 (Trypanosoma cruzi [2]): 5 µM | CC50 [3]: > 50 µM | IC50 [8]: 0.129 µM | Ki [8]: 0.129 µM

O=C1C(O)=C([C@H]2CC[C@H](c3ccc(Cl)cc3)CC2)C(=O)c2ccccc21 [ATOVAQUONE]
EC50 (Toxoplasma gondii [1]): 0.032 µM

O=C(Cn1ccnc1[N+](=O)[O-])NCc1ccccc1 [BENZNIDAZOLE]
EC50 (Trypanosoma cruzi [2]): 1.75 µM
